# Assay results as given in ChEMBL document CHEMBL1828516, “Discovery of novel alkylated (bis)urea and (bis)thiourea polyamine analogues with potent antimalarial activities” (J Med Chem, 2011).
# Activity calls are given as the source filed them. The calls are words filed in the database; no cut-off is given here.
# Tests used:
# Plasmodium falciparum [1] = assay: Antimalarial activity against drug-sensitive Plasmodium falciparum 3D7 infected in human erythrocytes after 96 hrs by SYBR Green I-based fluorescence assay; assay type: functional, organism-based; conditions: 3D7, 96 h
# In short: (§1)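 Ring-stage cultures synchronized with 10% D-sorbitol, grown in O+ human erythrocytes in RPMI-1640 with HEPES, hypoxanthine, glucose, gentamycin and Albumax II under 5% CO2/5% O2/90% N2 at 37°C. Compounds in DMSO (<0.013%), serially diluted, added at 1% parasitemia, 2% hematocrit. Static 96 h incubation, then SYBR Green I lysis buffer for 1 h in dark. Fluorescence at ex 485/em 538 nm.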
# Plasmodium falciparum [2] = assay: Antimalarial activity against […] Plasmodium falciparum HB3 infected in human erythrocytes after 96 hrs by SYBR Green I-based fluorescence assay; assay type: functional, organism-based; conditions: HB3, 96 h; in short: as §1
# Plasmodium falciparum [3] = assay: Antimalarial activity against antifolate-resistant Plasmodium falciparum W2 infected in human erythrocytes after 96 hrs by SYBR Green I-based fluorescence assay; assay type: functional, organism-based; conditions: W2, 96 h; in short: as §1
# Plasmodium falciparum [4] = assay: Resistance ratio of IC50 for Plasmodium falciparum W2 to IC50 for Plasmodium falciparum 3D7; assay type: functional
# In short: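 Ratio of W2 IC50 to 3D7 IC50, both from the 96 h SYBR Green I fluorescence assay.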
# Plasmodium falciparum [5] = assay: Antimalarial activity against Plasmodium falciparum assessed as inhibition of DNA replication at 2 times IC50 after 72 hrs by FITC-SYBR Green I-based flow cytometry; assay type: functional, organism-based
# Plasmodium falciparum [6] = assay: Antimalarial activity against Plasmodium falciparum 3D7 infected in human erythrocytes assessed as decrease in parasitemia at 2 times IC50 after 72 hrs by giemsa staining method; assay type: functional, organism-based
# In short: (§2)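 P. falciparum 3D7 in O+ human erythrocytes, treated at 2xIC50 for 72 h. Parasitemia scored microscopically on Giemsa-stained smears, counting 100 parasites per slide 10x, alongside SYBR Green I DNA quantitation. Parasitemia compared at 0 h and 72 h. Three independent experiments in triplicate, mean ± S.E.; Student t-test, P<0.05.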
# HepG2 = assay: Cytotoxicity against human HepG2 cells after 48 hrs by lactate dehydrogenase assay; assay type: cell-based; conditions: hepg2, 48 h
# In short: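 HepG2 cells in DMEM with 10% heat-inactivated FBS, 37°C, 5% CO2. Cells pelleted at 250xg, supernatant LDH activity read colorimetrically as NADH at 450 nm after 30 min at room temperature. Duplicate, at least two biological repeats, mean ± S.E.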
# [7] = Selectivity index, ratio of GI50 for human HepG2 cells to IC50 for Plasmodium falciparum 3D7; assay type: functional
# Plasmodium falciparum [8] = assay: Antimalarial activity against Plasmodium falciparum assessed as increase in 1N ring or trophozoite stage parasites at 2 times IC50 after 72 hrs by FITC-SYBR Green I-based flow cytometry; assay type: functional, organism-based
# Plasmodium falciparum [9] = assay: Antimalarial activity against Plasmodium falciparum assessed as reduction in 2N schizont stage parasites at 2 times IC50 after 72 hrs by FITC-SYBR Green I-based flow cytometry; assay type: functional, organism-based
# Plasmodium falciparum [10] = assay: Antimalarial activity against Plasmodium falciparum assessed as reduction in >2N schizont stage parasites at 2 times IC50 after 72 hrs by FITC-SYBR Green I-based flow cytometry; assay type: functional, organism-based
# Trypanosoma brucei = assay: Antitrypanosomal activity against Trypanosoma brucei; assay type: functional, organism-based
# Plasmodium falciparum [11] = assay: Cytostatic activity against Plasmodium falciparum 3D7 infected in human erythrocytes at 2 times IC50 after 72 hrs by giemsa staining method; assay type: functional, organism-based; in short: as §2
structure (smiles),measurement,setting,value
S=C(NCCCNCCCCCCNCCCNC(=S)NCC(c1ccccc1)c1ccccc1)NCC(c1ccccc1)c1ccccc1,IC50,Plasmodium falciparum [1],436 nM
CCCNC(=S)NCCCNCCCCCCNCCCNC(=S)NCCC,IC50,Plasmodium falciparum [1],425 nM
CCNC(=O)NCCCNCCCCCCNCCCNC(=O)NCC,IC50,Plasmodium falciparum [1],> 15000 nM
S=C(NCCCNCCCNCCCNC(=S)NCCC(c1ccccc1)c1ccccc1)NCCC(c1ccccc1)c1ccccc1,IC50,Plasmodium falciparum [2],1640 nM
same,IC50,Plasmodium falciparum [1],1430 nM
Cl.Cl.O=C(NCCCNCCCCCCNCCCNC(=O)Nc1ccccc1)Nc1ccccc1,IC50,Plasmodium falciparum [1],88 nM
same,IC50,Plasmodium falciparum [3],26 nM
same,Ratio IC50,Plasmodium falciparum [4],0.3
same,DNA replication inhibition (active/inactive),Plasmodium falciparum [5],Active
same,Activity,Plasmodium falciparum [6],Active
same,GI50,HepG2,619000 nM
same,Selectivity Index,[7],7038
same,Activity,Plasmodium falciparum [8],Active
same,Activity,Plasmodium falciparum [9],Active
same,Activity,Plasmodium falciparum [10],Active
O=C(NCCCNCCCNCCCNC(=O)NCCC(c1ccccc1)c1ccccc1)NCCC(c1ccccc1)c1ccccc1,IC50,Plasmodium falciparum [1],653 nM
O=C(NCCCNCCCCNCCCNC(=O)NCCC(c1ccccc1)c1ccccc1)NCCC(c1ccccc1)c1ccccc1,IC50,Plasmodium falciparum [2],517 nM
same,IC50,Plasmodium falciparum [1],657 nM
N=C(NCCCNCCCCCCCNCCCNC(=N)NC(=N)NCCC(c1ccccc1)c1ccccc1)NC(=N)NCCC(c1ccccc1)c1ccccc1,IC50,Plasmodium falciparum [2],224 nM
same,IC50,Plasmodium falciparum [1],298 nM
same,IC50,Trypanosoma brucei,90 nM
CC(=N)NCCCNCCCNCCCNC(C)=N,IC50,Plasmodium falciparum [2],110000 nM
same,IC50,Plasmodium falciparum [1],147000 nM
S=C(NCCCNCCCNCCCNC(=S)NC(c1ccccc1)c1ccccc1)NC(c1ccccc1)c1ccccc1,IC50,Plasmodium falciparum [2],766 nM
same,IC50,Plasmodium falciparum [1],1080 nM
CC(=N)NCCCNCCCCNCCCNC(C)=N,IC50,Plasmodium falciparum [2],14200 nM
same,IC50,Plasmodium falciparum [1],80000 nM
CCCNC(=O)NCCCNCCCCCCNCCCNC(=O)NCCC,IC50,Plasmodium falciparum [1],14100 nM
O=C(NCCCNCCCCNCCCNC(=O)NC(c1ccccc1)c1ccccc1)NC(c1ccccc1)c1ccccc1,IC50,Plasmodium falciparum [1],691 nM
Cl.Cl.S=C(NCCCNCCCCNCCCNC(=S)NCc1ccccc1)NCc1ccccc1,IC50,Plasmodium falciparum [1],355 nM
same,IC50,Plasmodium falciparum [3],66 nM
same,Ratio IC50,Plasmodium falciparum [4],0.19
same,DNA replication inhibition (active/inactive),Plasmodium falciparum [5],inactive
same,Activity,Plasmodium falciparum [6],inactive
same,GI50,HepG2,> 200000 nM
same,Selectivity Index,[7],>500
same,Activity,Plasmodium falciparum [8],inactive
same,Activity,Plasmodium falciparum [9],inactive
same,Activity,Plasmodium falciparum [10],inactive
same,Activity,Plasmodium falciparum [11],Active
O=C(NCCCNCCCCCCNCCCNC(=O)NCc1ccccc1)NCc1ccccc1,IC50,Plasmodium falciparum [1],339 nM
S=C(NCCCNCCCCCCCNCCCNC(=S)NC(c1ccccc1)c1ccccc1)NC(c1ccccc1)c1ccccc1,IC50,Plasmodium falciparum [2],138 nM
same,IC50,Plasmodium falciparum [1],641 nM
S=C(NCCCNCCCCNCCCNC(=S)NCC(c1ccccc1)c1ccccc1)NCC(c1ccccc1)c1ccccc1,IC50,Plasmodium falciparum [2],170 nM
same,IC50,Plasmodium falciparum [1],329 nM
same,IC50,Plasmodium falciparum [3],200 nM
same,DNA replication inhibition (active/inactive),Plasmodium falciparum [5],Active
same,Activity,Plasmodium falciparum [6],Active
same,GI50,HepG2,18900 nM
same,Activity,Plasmodium falciparum [8],Active
same,Activity,Plasmodium falciparum [9],Active
same,Activity,Plasmodium falciparum [10],Active
S=C(NCCCNCCCNCCCNC(=S)NCC(c1ccccc1)c1ccccc1)NCC(c1ccccc1)c1ccccc1,IC50,Plasmodium falciparum [2],715 nM
same,IC50,Plasmodium falciparum [1],1320 nM
Cl.Cl.O=C(NCCCNCCCCCCCNCCCNC(=O)NC(c1ccccc1)c1ccccc1)NC(c1ccccc1)c1ccccc1,IC50,Plasmodium falciparum [1],131 nM
same,IC50,Plasmodium falciparum [3],221 nM
same,Ratio IC50,Plasmodium falciparum [4],1.7
same,DNA replication inhibition (active/inactive),Plasmodium falciparum [5],Active
same,Activity,Plasmodium falciparum [6],Active
same,GI50,HepG2,> 200000 nM
same,Selectivity Index,[7],>1500
same,Activity,Plasmodium falciparum [8],Active
same,Activity,Plasmodium falciparum [9],Active
same,Activity,Plasmodium falciparum [10],Active
S=C(NCCCNCCCCCCNCCCNC(=S)NCCC(c1ccccc1)c1ccccc1)NCCC(c1ccccc1)c1ccccc1,IC50,Plasmodium falciparum [1],310 nM
O=C(NCCCNCCCCNCCCNC(=O)NCC(c1ccccc1)c1ccccc1)NCC(c1ccccc1)c1ccccc1,IC50,Plasmodium falciparum [1],408 nM
S=C(NCCCNCCCCCCNCCCNC(=S)Nc1ccccc1)Nc1ccccc1,IC50,Plasmodium falciparum [1],846 nM
CC(=N)NCCCNCCCCCCCNCCCNC(C)=N,IC50,Plasmodium falciparum [2],70300 nM
O=C(NCCCNCCCCNCCCNC(=O)NCc1ccccc1)NCc1ccccc1,IC50,Plasmodium falciparum [2],> 1000 nM
same,IC50,Plasmodium falciparum [1],3480 nM
CCNC(=S)NCCCNCCCCCCNCCCNC(=S)NCC,IC50,Plasmodium falciparum [1],1350 nM
S=C(NCCCNCCCCNCCCNC(=S)NC(c1ccccc1)c1ccccc1)NC(c1ccccc1)c1ccccc1,IC50,Plasmodium falciparum [2],317 nM
same,IC50,Plasmodium falciparum [1],433 nM
Cl.Cl.S=C(NCCCNCCCCCCNCCCNC(=S)NCc1ccccc1)NCc1ccccc1,IC50,Plasmodium falciparum [1],106 nM
same,IC50,Plasmodium falciparum [3],198 nM
same,Ratio IC50,Plasmodium falciparum [4],1.9
same,DNA replication inhibition (active/inactive),Plasmodium falciparum [5],Active
same,Activity,Plasmodium falciparum [6],Active
same,GI50,HepG2,> 200000 nM
same,Selectivity Index,[7],>1500
same,Activity,Plasmodium falciparum [8],Active
same,Activity,Plasmodium falciparum [9],Active
same,Activity,Plasmodium falciparum [10],Active
Cl.Cl.O=C(NCCCNCCCCCCCNCCCNC(=O)NCCC(c1ccccc1)c1ccccc1)NCCC(c1ccccc1)c1ccccc1,IC50,Plasmodium falciparum [2],200 nM
same,IC50,Plasmodium falciparum [1],144 nM
same,IC50,Plasmodium falciparum [3],163 nM
same,Ratio IC50,Plasmodium falciparum [4],1.13
same,DNA replication inhibition (active/inactive),Plasmodium falciparum [5],Active
same,Activity,Plasmodium falciparum [6],Active
same,GI50,HepG2,23900 nM
same,Selectivity Index,[7],166
same,Activity,Plasmodium falciparum [8],Active
same,Activity,Plasmodium falciparum [9],Active
same,Activity,Plasmodium falciparum [10],Active
Cl.Cl.S=C(NCCCNCCCCCCCNCCCNC(=S)NCCC(c1ccccc1)c1ccccc1)NCCC(c1ccccc1)c1ccccc1,IC50,Plasmodium falciparum [2],256 nM
same,IC50,Plasmodium falciparum [1],253 nM
same,IC50,Plasmodium falciparum [3],147 nM
same,Ratio IC50,Plasmodium falciparum [4],0.58
same,DNA replication inhibition (active/inactive),Plasmodium falciparum [5],Active
same,Activity,Plasmodium falciparum [6],Active
same,GI50,HepG2,24500 nM
same,Selectivity Index,[7],97
same,Activity,Plasmodium falciparum [8],Active
same,Activity,Plasmodium falciparum [9],Active
same,Activity,Plasmodium falciparum [10],Active
Cl.Cl.O=C(NCCCNCCCCCCCNCCCNC(=O)NCC(c1ccccc1)c1ccccc1)NCC(c1ccccc1)c1ccccc1,IC50,Plasmodium falciparum [1],100 nM
same,IC50,Plasmodium falciparum [3],140 nM
same,Ratio IC50,Plasmodium falciparum [4],1.4
same,DNA replication inhibition (active/inactive),Plasmodium falciparum [5],Active
same,Activity,Plasmodium falciparum [6],Active
same,GI50,HepG2,33800 nM
same,Selectivity Index,[7],338
same,Activity,Plasmodium falciparum [8],Active
same,Activity,Plasmodium falciparum [9],Active
same,Activity,Plasmodium falciparum [10],Active
Cl.Cl.S=C(NCCCNCCCCCCNCCCNC(=S)NC(c1ccccc1)c1ccccc1)NC(c1ccccc1)c1ccccc1,IC50,Plasmodium falciparum [1],211 nM
same,IC50,Plasmodium falciparum [3],256 nM
same,Ratio IC50,Plasmodium falciparum [4],1.2
same,DNA replication inhibition (active/inactive),Plasmodium falciparum [5],Active
same,Activity,Plasmodium falciparum [6],Active
same,GI50,HepG2,> 200000 nM
same,Selectivity Index,[7],>500
same,Activity,Plasmodium falciparum [8],Active
same,Activity,Plasmodium falciparum [9],Active
same,Activity,Plasmodium falciparum [10],Active
S=C(NCCCNCCCCNCCCNC(=S)NCCC(c1ccccc1)c1ccccc1)NCCC(c1ccccc1)c1ccccc1,IC50,Plasmodium falciparum [2],1030 nM
same,IC50,Plasmodium falciparum [1],528 nM
